Measured values published in ChEMBL document CHEMBL1144777, “An endophytic fungus from Hypericum perforatum that produces hypericin” (J Nat Prod, 2008).
The source made the active and inactive calls.

Assays:
Escherichia coli = experiment: Antimicrobial activity against Escherichia coli DSM 682 by disk diffusion method; assay type: functional, organism-based
In short: (§1)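 Samples were fungal products from potato dextrose broth cultures, tested alongside authentic standards. Organic extracts of mycelia and broth were dried by rotary evaporation at 30 °C and redissolved in 1 mL HPLC-grade methanol.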

Pseudomonas aeruginosa = experiment: Antimicrobial activity against Pseudomonas aeruginosa DSM 1128 by disk diffusion method; assay type: functional, organism-based; in short: as §1
Candida albicans = experiment: Antimicrobial activity against Candida albicans DSM 1386 by disk diffusion method; assay type: functional, organism-based; in short: as §1
[1] = system: Klebsiella pneumoniae subsp. pneumoniae; experiment: Antimicrobial activity against Klebsiella pneumoniae ssp. ozaenae DSM 681 by disk diffusion method; assay type: functional, organism-based; in short: as §1
[2] = system: Salmonella enterica subsp. enterica; experiment: Antimicrobial activity against Salmonella enterica ssp. enterica DSM 9898 by disk diffusion method; assay type: functional, organism-based; in short: as §1
Staphylococcus aureus = experiment: Antimicrobial activity against Staphylococcus aureus ssp. Aureus DSM 799 by disk diffusion method; assay type: functional; in short: as §1
Aspergillus niger = experiment: Antimicrobial activity against Aspergillus niger DSM 1988 by disk diffusion method; assay type: functional, organism-based; in short: as §1

Measured: Activity

Cc1cc(O)c2c(c1)C(=O)c1cc(O)cc(O)c1C2=O
active: Escherichia coli | Pseudomonas aeruginosa | Candida albicans | [1] | [2] | Staphylococcus aureus | Aspergillus niger

Cc1cc(O)c2c(=O)c3c(O)cc(O)c4c5c(O)cc(O)c6c(=O)c7c(O)cc(C)c8c1c2c(c34)c(c78)c65
active: Escherichia coli | Pseudomonas aeruginosa | Candida albicans | [1] | [2] | Staphylococcus aureus | Aspergillus niger
